# According to ChEMBL document CHEMBL4261538, “Synthesis and molecular docking studies of xanthone attached amino acids as potential antimicrobial and anti-inflammatory agents” (Medchemcomm, 2017):
# Tests used:
# Erythrocyte = assay: Anti-inflammatory activity in human RBC assessed as inhibition of hypotonic solution-induced hemolysis after 10 mins by spectrophotometric method; assay type: functional, cell-based
# Procedure, shortened: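 Human blood (heparinized) washed with 0.9% saline, packed cells made into a 40% v/v stock in isotonic phosphate buffer (154 mM NaCl, 10 mM sodium phosphate, pH 7.4). Stock RBC mixed with hypotonic buffer (50 mM NaCl, 10 mM phosphate, pH 7.4) plus sample at 20–100 µg mL⁻¹.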
# Staphylococcus aureus [1] = assay: Antibacterial activity against Staphylococcus aureus at 100 ug/ml incubated for 24 hrs by agar well diffusion method; assay type: functional; conditions: read-out: DIZ
# Procedure, shortened: (§1)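 Bacteria grown in nutrient broth at 37 °C for 24 h, then subcultured at room temperature. Compounds dissolved in DMSO at 5 mg mL⁻¹ and 5–20 µL added to 6 mm wells, giving 25, 50, 75, 100 µg per well. Gentamicin was the positive control and DMSO the negative control. Plates held at 37 °C for 24 h, then inhibition zone diameter (mm) measured. Values are means of three determinations.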
# Aspergillus niger [2] = assay: Antifungal activity against Aspergillus niger at 100 ug/ml incubated for 48 hrs by agar well diffusion method; assay type: functional; conditions: read-out: DIZ
# Procedure, shortened: (§2)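 Compounds dissolved in DMSO at 5 mg mL⁻¹ and 5–20 µL added to 6 mm wells, giving 25, 50, 75, 100 µg per well. Bavistin was the positive control and DMSO the negative control. Plates incubated at 28 °C for 48 h, then inhibition zone diameter (mm) measured. Values are means of three determinations.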
# Candida albicans [3] = assay: Antifungal activity against Candida albicans at 50 ug/ml incubated for 48 hrs by agar well diffusion method; assay type: functional; conditions: read-out: DIZ; procedure, shortened: as §2
# Bacillus subtilis [4] = assay: Antibacterial activity against Bacillus subtilis at 100 ug/ml incubated for 24 hrs by agar well diffusion method; assay type: functional; conditions: read-out: DIZ; procedure, shortened: as §1
# Klebsiella pneumoniae [5] = assay: Antibacterial activity against Klebsiella pneumoniae at 50 ug/ml incubated for 24 hrs by agar well diffusion method; assay type: functional; conditions: read-out: DIZ; procedure, shortened: as §1
# Aspergillus niger [6] = assay: Antifungal activity against Aspergillus niger at 75 ug/ml incubated for 48 hrs by agar well diffusion method; assay type: functional; conditions: read-out: DIZ; procedure, shortened: as §2
# Candida albicans [7] = assay: Antifungal activity against Candida albicans at 25 ug/ml incubated for 48 hrs by agar well diffusion method; assay type: functional; conditions: read-out: DIZ; procedure, shortened: as §2
# Staphylococcus aureus [8] = assay: Antibacterial activity against Staphylococcus aureus incubated for 24 hrs by microdilution method; assay type: functional
# Escherichia coli [9] = assay: Antibacterial activity against Escherichia coli at 75 ug/ml incubated for 24 hrs by agar well diffusion method; assay type: functional; conditions: read-out: DIZ; procedure, shortened: as §1
# Fusarium oxysporum [10] = assay: Antifungal activity against Fusarium oxysporum at 25 ug/ml incubated for 48 hrs by agar well diffusion method; assay type: functional; conditions: read-out: DIZ; procedure, shortened: as §2
# Staphylococcus aureus [11] = assay: Antibacterial activity against Staphylococcus aureus at 25 ug/ml incubated for 24 hrs by agar well diffusion method; assay type: functional; conditions: read-out: DIZ; procedure, shortened: as §1
# Candida albicans [12] = assay: Antifungal activity against Candida albicans at 100 ug/ml incubated for 48 hrs by agar well diffusion method; assay type: functional; conditions: read-out: DIZ; procedure, shortened: as §2
# Candida albicans [13] = assay: Antifungal activity against Candida albicans at 75 ug/ml incubated for 48 hrs by agar well diffusion method; assay type: functional; conditions: read-out: DIZ; procedure, shortened: as §2
# Bacillus subtilis [14] = assay: Antibacterial activity against Bacillus subtilis incubated for 24 hrs by microdilution method; assay type: functional
# Bacillus subtilis [15] = assay: Antibacterial activity against Bacillus subtilis at 50 ug/ml incubated for 24 hrs by agar well diffusion method; assay type: functional; conditions: read-out: DIZ; procedure, shortened: as §1
# Escherichia coli [16] = assay: Antibacterial activity against Escherichia coli at 50 ug/ml incubated for 24 hrs by agar well diffusion method; assay type: functional; conditions: read-out: DIZ; procedure, shortened: as §1
# Staphylococcus aureus [17] = assay: Induction of cell membrane damage in Staphylococcus aureus assessed as cell content leakage at MIC by spectrophotometric method; assay type: functional, organism-based; conditions: TDE = time-dependent effect
# Procedure, shortened: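 Log-phase S. aureus inoculated into 0.1% sterile peptone water, with an untreated control, and held at 37 °C for 0, 30, 60 and 120 min. 1 mL of broth centrifuged and supernatant OD read at 260 nm to measure released DNA. Run in triplicate, repeated three times.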
# Aspergillus niger [18] = assay: Antifungal activity against Aspergillus niger at 25 ug/ml incubated for 48 hrs by agar well diffusion method; assay type: functional; conditions: read-out: DIZ; procedure, shortened: as §2
# Aspergillus niger [19] = assay: Antifungal activity against Aspergillus niger at 50 ug/ml incubated for 48 hrs by agar well diffusion method; assay type: functional; conditions: read-out: DIZ; procedure, shortened: as §2
# Klebsiella pneumoniae [20] = assay: Antibacterial activity against Klebsiella pneumoniae at 25 ug/ml incubated for 24 hrs by agar well diffusion method; assay type: functional; conditions: read-out: DIZ; procedure, shortened: as §1
# Klebsiella pneumoniae [21] = assay: Antibacterial activity against Klebsiella pneumoniae incubated for 24 hrs by microdilution method; assay type: functional
# Candida albicans [22] = assay: Antifungal activity against Candida albicans incubated for 48 to 72 hrs by microdilution method; assay type: functional
# Procedure, shortened: (§3)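 Sabouraud agar plates inoculated with fungal suspension at 10⁵ CFU mL⁻¹ plus serially diluted compounds and bavistin reference, both in DMSO. Incubated at 25 °C for 48–72 h. MIC is the lowest concentration completely inhibiting growth. Values are means of three determinations.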
# Klebsiella pneumoniae [23] = assay: Antibacterial activity against Klebsiella pneumoniae at 75 ug/ml incubated for 24 hrs by agar well diffusion method; assay type: functional; conditions: read-out: DIZ; procedure, shortened: as §1
# Staphylococcus aureus [24] = assay: Antibacterial activity against Staphylococcus aureus at 50 ug/ml incubated for 24 hrs by agar well diffusion method; assay type: functional; conditions: read-out: DIZ; procedure, shortened: as §1
# Fusarium oxysporum [25] = assay: Antifungal activity against Fusarium oxysporum at 75 ug/ml incubated for 48 hrs by agar well diffusion method; assay type: functional; conditions: read-out: DIZ; procedure, shortened: as §2
# Escherichia coli [26] = assay: Antibacterial activity against Escherichia coli at 25 ug/ml incubated for 24 hrs by agar well diffusion method; assay type: functional; conditions: read-out: DIZ; procedure, shortened: as §1
# Escherichia coli [27] = assay: Antibacterial activity against Escherichia coli incubated for 24 hrs by microdilution method; assay type: functional
# Bacillus subtilis [28] = assay: Antibacterial activity against Bacillus subtilis at 75 ug/ml incubated for 24 hrs by agar well diffusion method; assay type: functional; conditions: read-out: DIZ; procedure, shortened: as §1
# Fusarium oxysporum [29] = assay: Antifungal activity against Fusarium oxysporum incubated for 48 to 72 hrs by microdilution method; assay type: functional; procedure, shortened: as §3
# Bacillus subtilis [30] = assay: Antibacterial activity against Bacillus subtilis at 25 ug/ml incubated for 24 hrs by agar well diffusion method; assay type: functional; conditions: read-out: DIZ; procedure, shortened: as §1
# Staphylococcus aureus [31] = assay: Antibacterial activity against Staphylococcus aureus at 75 ug/ml incubated for 24 hrs by agar well diffusion method; assay type: functional; conditions: read-out: DIZ; procedure, shortened: as §1
# Aspergillus niger [32] = assay: Antifungal activity against Aspergillus niger incubated for 48 to 72 hrs by microdilution method; assay type: functional; procedure, shortened: as §3
# Fusarium oxysporum [33] = assay: Antifungal activity against Fusarium oxysporum at 50 ug/ml incubated for 48 hrs by agar well diffusion method; assay type: functional; conditions: read-out: DIZ; procedure, shortened: as §2
# Fusarium oxysporum [34] = assay: Antifungal activity against Fusarium oxysporum at 100 ug/ml incubated for 48 hrs by agar well diffusion method; assay type: functional; conditions: read-out: DIZ; procedure, shortened: as §2
# Klebsiella pneumoniae [35] = assay: Antibacterial activity against Klebsiella pneumoniae at 100 ug/ml incubated for 24 hrs by agar well diffusion method; assay type: functional; conditions: read-out: DIZ; procedure, shortened: as §1
# Escherichia coli [36] = assay: Antibacterial activity against Escherichia coli at 100 ug/ml incubated for 24 hrs by agar well diffusion method; assay type: functional; conditions: read-out: DIZ; procedure, shortened: as §1
MIC (Staphylococcus aureus [8]),MIC (Bacillus subtilis [14]),Structure (SMILES),IC50 (Erythrocyte),zone of inhibition at 100 µg/mL (Staphylococcus aureus [1]),zone of inhibition at 100 µg/mL (Aspergillus niger [2]),zone of inhibition at 50 µg/mL (Candida albicans [3]),zone of inhibition at 100 µg/mL (Bacillus subtilis [4]),zone of inhibition at 50 µg/mL (Klebsiella pneumoniae [5]),zone of inhibition at 75 µg/mL (Aspergillus niger [6]),zone of inhibition at 25 µg/mL (Candida albicans [7]),zone of inhibition at 75 µg/mL (Escherichia coli [9]),zone of inhibition at 25 µg/mL (Fusarium oxysporum [10]),zone of inhibition at 25 µg/mL (Staphylococcus aureus [11]),zone of inhibition at 100 µg/mL (Candida albicans [12]),zone of inhibition at 75 µg/mL (Candida albicans [13]),zone of inhibition at 50 µg/mL (Bacillus subtilis [15]),zone of inhibition at 50 µg/mL (Escherichia coli [16]),Activity (Staphylococcus aureus [17]),zone of inhibition at 25 µg/mL (Aspergillus niger [18]),zone of inhibition at 50 µg/mL (Aspergillus niger [19]),further results
27 mg/L,26 mg/L,CC(C)(C)OC(=O)N1CCC[C@H]1C(=O)Oc1ccc2c(=O)c3ccccc3oc2c1,34 mg/L,33 mm,33 mm,22 mm,35 mm,21 mm,30 mm,16 mm,31 mm,20 mm,17 mm,34 mm,27 mm,24 mm,26 mm,Tde,17 mm,24 mm,zone of inhibition at 25 µg/mL (Klebsiella pneumoniae [20]): 13 mm; MIC (Klebsiella pneumoniae [21]): 24 mg/L; MIC (Candida albicans [22]): 24 mg/L; zone of inhibition at 75 µg/mL (Klebsiella pneumoniae [23]): 27 mm; zone of inhibition at 50 µg/mL (Staphylococcus aureus [24]): 24 mm; zone of inhibition at 75 µg/mL (Fusarium oxysporum [25]): 29 mm; zone of inhibition at 25 µg/mL (Escherichia coli [26]): 17 mm; MIC (Escherichia coli [27]): 25 mg/L; zone of inhibition at 75 µg/mL (Bacillus subtilis [28]): 31 mm; MIC (Fusarium oxysporum [29]): 25 mg/L; zone of inhibition at 25 µg/mL (Bacillus subtilis [30]): 15 mm; zone of inhibition at 75 µg/mL (Staphylococcus aureus [31]): 29 mm; MIC (Aspergillus niger [32]): 29 mg/L; zone of inhibition at 50 µg/mL (Fusarium oxysporum [33]): 24 mm; zone of inhibition at 100 µg/mL (Fusarium oxysporum [34]): 35 mm; zone of inhibition at 100 µg/mL (Klebsiella pneumoniae [35]): 32 mm; zone of inhibition at 100 µg/mL (Escherichia coli [36]): 36 mm
26 mg/L,25 mg/L,Cl.O=C(Oc1ccc2c(=O)c3ccccc3oc2c1)[C@@H]1CCCN1,36 mg/L,35 mm,33 mm,22 mm,37 mm,28 mm,30 mm,16 mm,32 mm,20 mm,20 mm,34 mm,27 mm,26 mm,25 mm,Tde,17 mm,24 mm,zone of inhibition at 25 µg/mL (Klebsiella pneumoniae [20]): 18 mm; MIC (Klebsiella pneumoniae [21]): 26 mg/L; MIC (Candida albicans [22]): 28 mg/L; zone of inhibition at 75 µg/mL (Klebsiella pneumoniae [23]): 33 mm; zone of inhibition at 50 µg/mL (Staphylococcus aureus [24]): 27 mm; zone of inhibition at 75 µg/mL (Fusarium oxysporum [25]): 29 mm; zone of inhibition at 25 µg/mL (Escherichia coli [26]): 20 mm; MIC (Escherichia coli [27]): 24 mg/L; zone of inhibition at 75 µg/mL (Bacillus subtilis [28]): 32 mm; MIC (Fusarium oxysporum [29]): 28 mg/L; zone of inhibition at 25 µg/mL (Bacillus subtilis [30]): 18 mm; zone of inhibition at 75 µg/mL (Staphylococcus aureus [31]): 31 mm; MIC (Aspergillus niger [32]): 27 mg/L; zone of inhibition at 50 µg/mL (Fusarium oxysporum [33]): 24 mm; zone of inhibition at 100 µg/mL (Fusarium oxysporum [34]): 35 mm; zone of inhibition at 100 µg/mL (Klebsiella pneumoniae [35]): 38 mm; zone of inhibition at 100 µg/mL (Escherichia coli [36]): 39 mm
